Measurements as given in ChEMBL document CHEMBL2321840, “Synthesis and structure-activity relationships of indazole arylsulfonamides as allosteric CC-chemokine receptor 4 (CCR4) antagonists” (J Med Chem, 2013).
In brackets after ≈: the same amount, converted by molar mass.

Tests used:
[1] = Kinetic solubility of the compound by chemiluminescent nitrogen detection assay; assay type: physicochemical; conditions: for solubility kinetic: read-out: Kinetic_solubility
[2] = Lipophilicity, log D of the compound by chromatographic analysis; assay type: physicochemical
Procedure, shortened: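 Chromatographic log D measured at pH 7.4.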

[3] = target: T1, C-C chemokine receptor type 4 (Homo sapiens, UniProt P51679); test: Antagonist activity at human recombinant CCR4 receptor expressed in CHO cell membranes by [35S]GTPgammaS binding assay; assay type: functional
T1 sequence (P51679 whole entry): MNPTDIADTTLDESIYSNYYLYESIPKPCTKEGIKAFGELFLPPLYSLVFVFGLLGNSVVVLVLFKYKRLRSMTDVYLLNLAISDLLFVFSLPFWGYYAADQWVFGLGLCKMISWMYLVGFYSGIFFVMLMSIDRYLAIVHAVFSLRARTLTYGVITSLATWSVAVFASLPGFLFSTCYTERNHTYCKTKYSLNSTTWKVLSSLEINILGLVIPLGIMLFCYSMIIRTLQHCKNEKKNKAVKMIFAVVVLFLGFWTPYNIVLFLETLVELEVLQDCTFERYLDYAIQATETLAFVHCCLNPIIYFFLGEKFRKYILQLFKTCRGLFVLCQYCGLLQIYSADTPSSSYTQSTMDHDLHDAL

[4] = Oral bioavailability in Beagle dog at 1 mg/kg; assay type: ADME, organism-based, Canis lupus familiaris; conditions: in vivo
[5] = Volume of distribution at steady state in Beagle dog at 0.5 mg/kg, iv; assay type: ADME, organism-based, Canis lupus familiaris; set-up: dose 0.5 mg/kg, route intravenous; conditions: beagle, in vivo, read-out: Vdss
[6] = Dissociation constant, pKa of the compound; assay type: physicochemical
[7] = Plasma protein binding in human by equilibrium dialysis technique; assay type: ADME, cell-free; conditions: read-out: PPB (converted)
Procedure, shortened: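 Rapid equilibrium dialysis in CD rat, beagle dog or human plasma, with compound at a nominal 1 μg/mL; n = 3.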

[8] = target: T1, C-C chemokine receptor type 4; test: Antagonist activity at CCR4 receptor in human whole blood assessed as F-actin polymerization after 30 mins by FACS-based flow cytometric analysis; conditions: for Kb: read-out: pA2 (converted)
[9] = Volume of distribution at steady state in CD rat at 1 mg/kg, iv and 1 mg/kg, po; assay type: ADME, organism-based; conditions: in vivo, read-out: Vdss
Procedure, shortened: (§1)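 CD rat pharmacokinetics, with compounds given as solutions in DMSO–PEG200–H₂O (5:45:50); one analogue used a 10:40:50 ratio.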

[10] = Oral bioavailability in CD rat at 1 mg/kg; assay type: ADME, organism-based; conditions: in vivo; procedure, shortened: as §1
in vivo [11] = conditions: CD, rat, iv, 1 mg/kg
in vivo [12] = conditions: CD, rat, iv, 1 mg/kg; remark: listed apart in the source
in vivo [13] = conditions: beagle, dog, iv, 0.5 mg/kg
in vivo [14] = conditions: beagle, dog, iv, 0.5 mg/kg; remark: listed apart in the source

Compound | solubility kinetic [1] [µg/mL] | chromatographic logD [2] | IC50 [3] [µM] | pKa [6] | Kb [8] [µM] | also measured
COc1cccc2c1c(NS(=O)(=O)c1ccc(Cl)s1)nn2Cc1ccnc(CNC(C)=O)c1 | ≥ 161 | 2.5 | 0.1 | – | – | –
COc1ccc(F)c2c1c(NS(=O)(=O)c1ccc(Cl)s1)nn2Cc1cccc(CNC(C)=O)c1 | ≥ 177 | 4 | 0.0794 | – | – | –
COc1cccc2c1c(NS(=O)(=O)c1ccc(Cl)s1)nn2Cc1cccc(CNC(=O)[C@H]2COCCN2)c1 | ≥ 250 | 3.9 | 0.0251 | – | 0.562 | –
COc1cccc2c1c(NS(=O)(=O)c1ccc(Cl)s1)nn2Cc1cccc(CNC(=O)C2COC2)c1 | ≥ 173 | 4 | 0.02 | – | 1 | –
COc1cccc2c1c(NS(=O)(=O)c1ccc(Cl)c(Cl)c1)nn2Cc1cccc(CNC(=O)C(C)(C)O)c1 | 76 (≈ 132 µM) | 5.1 | 0.398 | 6.76 | – | –
COc1cc(F)cc2c1c(NS(=O)(=O)c1ccc(Cl)s1)nn2Cc1cccc(CNC(C)=O)c1 | ≥ 161 | 4.1 | 0.0398 | – | 1 | –
COc1cccc2c1c(NS(=O)(=O)c1ccc(Cl)s1)nn2Cc1cccc(CNC2COC2)c1 | 122 (≈ 235 µM) | 4.3 | 0.251 | – | – | –
COc1cccc2c1c(NS(=O)(=O)c1ccc(Cl)s1)nn2Cc1cc(CNC(C)=O)ccn1 | ≥ 141 | 2.6 | 0.158 | – | > 10 | –
O=C([C@H]1CCCCN1)N1CCN(c2nc(NCc3ccc(Cl)cc3Cl)c3cccnc3n2)CC1 | – | 2.9 | – | – | – | –
COc1cccc2c1c(NS(=O)(=O)c1ccc(Cl)s1)nn2Cc1cccc(CNC(=O)C2COCCN2C)c1 (single isomer, unassigned; isomer A) | – | – | – | – | – | pA2 [8]: 6.6; Kinetic_solubility [1]: >= 203 ug ml-1; pIC50 ([3]; cho): 8.2
COc1cccc2c1c(NS(=O)(=O)c1cccc(Cl)c1Cl)nn2Cc1cccc(CNC(=O)C(C)(C)O)c1 | 157 (≈ 272 µM) | 4.7 | 0.398 | 6.82 | – | –
COc1cccc2c1c(NS(=O)(=O)c1ccc(Cl)s1)nn2Cc1cccc(CNC(=O)C(C)(C)N)c1 | ≥ 180 | 3.3 | 0.0158 | – | 0.141 | Vd [5]: 5 L/kg; fraction unbound [7]: 0.04; Vd [9]: 0.84 L/kg; bioavailability [10]: 29%; half-life (in vivo [13]): 2.4 h; clearance (in vivo [14]): 18 mL/min/kg; clearance (in vivo [11]): 15 mL/min/kg; half-life (in vivo [12]): 1.3 h
COc1cccc2c1c(NS(=O)(=O)c1ccc(Cl)s1)nn2Cc1cccc(CNC(=O)C2CCCO2)c1 (configuration not stated) | ≥ 153 | 4.9 | 0.0398 | – | 0.794 | –
COc1cccc2c1c(NS(=O)(=O)c1ccc(Cl)s1)nn2Cc1cccc(CNC(C)=O)n1 | ≥ 182 | 3 | 0.126 | – | – | –
COc1cccc2c1c(NS(=O)(=O)c1ccc(Cl)s1)nn2Cc1cccc(CNC(=O)C2CCOCC2)c1 | ≥ 193 | 4.4 | 0.0316 | – | 0.501 | –
COc1ccc(COc2nc(Br)cnc2NS(=O)(=O)c2ccc(C)cc2)cc1OCCN(C)C | – | 2.9 | – | – | – | –
COc1cccc2c1c(NS(=O)(=O)c1ccc(C)c(F)c1)nn2Cc1cccc(CNC(=O)C(C)(C)O)c1 | 36 (≈ 66.6 µM) | 4.5 | 0.0158 | 7.26 | 1.26 | –
COc1c(F)ccc2c1c(NS(=O)(=O)c1ccc(Cl)s1)nn2Cc1cccc(CNC(=O)C(C)(C)O)c1 | ≥ 174 | 4.1 | 0.0398 | – | 0.631 | –
COc1cccc2c1c(NS(=O)(=O)c1ccc(Cl)s1)nn2Cc1cccc(CNC(=O)C2COCCN2C)c1 (single isomer, unassigned; isomer B) | ≥ 180 | 4.4 | 0.00631 | – | 0.251 | Vd [5]: 5.7 L/kg; fraction unbound [7]: 0.014; Vd [9]: 1 L/kg; bioavailability [10]: 68%; half-life (in vivo [13]): 2.6 h; clearance (in vivo [14]): 22 mL/min/kg; clearance (in vivo [11]): 24 mL/min/kg; half-life (in vivo [12]): 1.3 h
COc1c(F)ccc2c1c(NS(=O)(=O)c1ccc(Cl)s1)nn2Cc1cccc(CNC(C)=O)c1 | ≥ 199 | 4.1 | 0.0126 | – | 3.16 | –
COc1cccc2c1c(NS(=O)(=O)c1cccc(Cl)c1)nn2Cc1cccc(CNC(=O)C(C)(C)O)c1 | ≥ 198 | 4.5 | 0.0501 | 7.06 | – | –
COc1cccc2c1c(NS(=O)(=O)c1ccc(Cl)s1)nn2Cc1cccc(CNC(=O)C2CCO2)c1 (configuration not stated) | 124 (≈ 227 µM) | 4.5 | 0.0316 | – | – | –

More lines, main results first:

solubility kinetic [1] [µg/mL] | chromatographic logD [2] | IC50 [3] [µM] | pKa [6] | Kb [8] [µM] | Compound | also measured
≥ 124 | 4.1 | – | 6.6 | – | COc1cccc2c1c(NS(=O)(=O)c1ccc(Cl)s1)nn2Cc1cccc(CNC(C)=O)c1 | bioavailability [4]: 49%; Vd [5]: 3.2 L/kg; fraction unbound [7]: 0.005
≥ 188 | 3.7 | 0.1 | 5.6 | 7.94 | CC(=O)NCc1cccc(Cn2nc(NS(=O)(=O)c3ccc(Cl)s3)c3c(C(F)F)cccc32)c1 | –
≥ 166 | 2.9 | 0.0126 | 6.12 | 0.794 | CC(=O)NCc1cccc(Cn2nc(NS(=O)(=O)c3ccc(Cl)s3)c3c(O)cccc32)c1 | Vd [9]: 1.2 L/kg; bioavailability [10]: 12%; clearance (in vivo [11]): 19 mL/min/kg; half-life (in vivo [12]): 1.2 h
≥ 159 | 2.9 | 0.1 | 5.46 | – | CC(=O)NCc1cccc(Cn2nc(NS(=O)(=O)c3ccc(Cl)s3)c3c(C(C)(C)O)cccc32)c1 | –
≥ 113 | 2.6 | 0.00631 | 5.66 | 1 | CC(=O)NCc1cccc(Cn2nc(NS(=O)(=O)c3ccc(Cl)s3)c3c(CO)cccc32)c1 | –
≥ 117 | 3.3 | 0.251 | 5.93 | – | CC(=O)NCc1cccc(Cn2nc(NS(=O)(=O)c3ccc(Cl)s3)c3ccccc32)c1 | –
≥ 226 | 3.8 | 0.0316 | 6.03 | 6.31 | CC(=O)NCc1cccc(Cn2nc(NS(=O)(=O)c3ccc(Cl)s3)c3c(Cl)cccc32)c1 | –
57 (≈ 110 µM) | 4.8 | 0.1 | – | – | CC(=O)NCc1cccc(Cn2nc(NS(=O)(=O)c3ccc(Cl)s3)c3c(C(C)=O)cccc32)c1 | –
≥ 208 | 2.7 | 0.02 | 5.62 | 0.501 | CC(=O)NCc1cccc(Cn2nc(NS(=O)(=O)c3ccc(Cl)s3)c3c(C(C)O)cccc32)c1 (configuration not stated) | Vd [9]: 3.5 L/kg; bioavailability [10]: 35%; clearance (in vivo [11]): 13 mL/min/kg; half-life (in vivo [12]): 3.7 h
≥ 139 | 3 | 0.0794 | 5.62 | 5.01 | CC(=O)NCc1cccc(Cn2nc(NS(=O)(=O)c3ccc(Cl)s3)c3c(F)cccc32)c1 | –
≥ 155 | 2.5 | 0.316 | 5.4 | – | CC(=O)NCc1cccc(Cn2nc(NS(=O)(=O)c3ccc(Cl)s3)c3c(C#N)cccc32)c1 | –
